ABHD5-PLIN5 inh: blocks binding of human ABHD5 to perilipin-5 | actives 0.78% (n = 360,000) | inhibition, % at 4 µM | Q00G26+Q8WTS1 | Split G. princeps luciferase complementation, luminescence, 4 h;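 active means inhibition above the mean inhibition across every tested compound plus 3 SD, cut at about 22% in these data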;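 further: 0% = DMSO only wells and the 100% control is not disclosed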
Target sequence (Q00G26 whole entry, looked up): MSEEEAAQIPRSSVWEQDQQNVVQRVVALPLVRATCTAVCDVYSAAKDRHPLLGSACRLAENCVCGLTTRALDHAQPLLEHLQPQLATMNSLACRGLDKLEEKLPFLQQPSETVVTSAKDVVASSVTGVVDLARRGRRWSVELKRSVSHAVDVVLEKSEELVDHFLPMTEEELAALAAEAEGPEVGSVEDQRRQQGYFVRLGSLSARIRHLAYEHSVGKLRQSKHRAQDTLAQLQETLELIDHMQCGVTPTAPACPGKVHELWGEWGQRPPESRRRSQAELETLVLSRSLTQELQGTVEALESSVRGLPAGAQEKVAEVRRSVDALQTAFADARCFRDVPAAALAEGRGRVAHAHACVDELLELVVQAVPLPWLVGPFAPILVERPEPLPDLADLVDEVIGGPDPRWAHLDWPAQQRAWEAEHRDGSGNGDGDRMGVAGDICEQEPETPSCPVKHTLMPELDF
Target sequence (Q8WTS1 whole entry, looked up): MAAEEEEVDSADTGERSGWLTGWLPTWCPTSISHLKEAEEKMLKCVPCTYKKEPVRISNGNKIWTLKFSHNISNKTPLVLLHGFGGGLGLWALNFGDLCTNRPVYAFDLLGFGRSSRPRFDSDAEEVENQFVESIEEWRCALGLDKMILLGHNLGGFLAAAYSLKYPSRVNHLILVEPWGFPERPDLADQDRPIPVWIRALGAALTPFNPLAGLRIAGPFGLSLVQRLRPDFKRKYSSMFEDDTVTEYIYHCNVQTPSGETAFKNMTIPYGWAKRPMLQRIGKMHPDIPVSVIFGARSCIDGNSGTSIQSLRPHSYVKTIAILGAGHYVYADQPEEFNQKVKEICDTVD
PRMT1 FP inh: PRMT1 (human) inhibition, primary screen. recombinant PRMT1, activity-based probe fluorescence polarization. actives 1.3% (n = 370,000). Q99873. inhibition, % at 2.79 µM;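 active means inhibition above about 21% made by adding two undisclosed values, limit read from the data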
UHRF1 binding: blocks human UHRF1 binding to methylated DNA; Q96T88; UHRF1 binding to methylated oligo, TR-FRET; inhibition, % at 4.4 µM; actives 0.75% (n = 370,000); in the data active means inhibition above about 21%;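 further: UHRF1 SRA domain binding a hemimethylated CpG hairpin DNA probe; 0% = median of test compound wells and 100% = reference inhibitor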
MBD2 DNA inh: inhibitors of human MBD2 binding to methylated oligonucleotide; Q9UBB5; TR-FRET; inhibition, % at 4.4 µM; actives 0.31% (n = 370,000); AID 686964; in the data active means inhibition above about 13%
LEDGF integ inh: blocks HIV-1 LEDGF/p75-dependent DNA integration; actives 0.64% (n = 370,000); AID 743269; TR-FRET IN-LEDGF/p75 DNA integration, Eu/Cy5; inhibition, % at 3.7 µM;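 active means inhibition above the screen-wide mean plus 3 SD, cut at about 13% in these data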;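 further: signal is the Cy5 over europium emission ratio at 671 and 618 nm; 0% = plate median of compound wells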
RBBP9 inhibitor: human RBBP9 hydrolase inhibition. O75884. recombinant RBBP9, FP-Rh probe fluorescence polarization. inhibition, % at 7.94 µM. actives 0.2% (n = 220,000);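 active means inhibition above the campaign mean of all tested compounds plus 3 SD, cut at about 14% in these data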;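 further: plate controls were DMSO wells with RBBP9 for no effect and wells lacking RBBP9 protein for full effect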
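system = RBBP9 protein | input = RBBP9 at 2.5 µM in dispensed solution, before mixing | measured by = fluorescence polarization (mP), excitation 525 nm, emission 598 nm | incubation = enzyme-compound preincubation 30 min, then probe labeling 45 min, 25 °C | buffer or medium = Tris-NaCl-Pluronic buffer, pH 8.0 | compound = single dose 7.94 µM | also added = FP-Rh probe, 375 nM dispensing solution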
An asterisk follows results filed as active; x = not tested or not shown. Only some compounds are listed: those with a hit (about 3.1% of all), similar ones and a draw of the others.

SMILES	ABHD5-PLIN5 inh	PRMT1 FP inh	UHRF1 binding	MBD2 DNA inh	LEDGF integ inh	RBBP9 inhibitor
Cc1cccc(/N=C/c2c(O)[nH]c3ccccc23)n1	0	5	-1	-3	-5	-2
C=CCN1[C@@H](Cc2ccccc2)COc2cccc(F)c2S1(=O)=O	x	-3	-1	1	-1	x
Cc1cc(C)c2c(N)c(C(=O)C(C)(C)C)sc2n1	-1	0	9	5	1	1
CC(C)(C)c1cc[n+](-c2[nH]c(=O)sc2/C=N/NC([S-])=Nc2ccccc2)cc1	-6	116*	-7	-5	-7	-2
C[C@@H]1/C=C/CC(=O)N2[C@H](CC(=O)N[C@@H]1c1ccccc1)C[C@@H](C)[C@H]2c1ccccc1	x	8	-1	3	-1	x
O=C1CCCC2=C1C(c1ccc(O)c(O)c1)c1c(ccc3ncccc13)N2 (configuration not stated)	-4	21*	0	1	1	10
OC12CC3C[C@H](C1)C(N1CCOCC1)[C@@H](C3)C2 (some centres not stated)	6	1	52*	2	-4	x
Cc1ccc(OCC(=O)c2ccc(Cl)s2)c([N+](=O)[O-])n1	-6	24*	-8	-9	6	-3
Oc1ccc2c(c1)oc1cc(O)ccc12	-5	-2	-4	4	0	14
C=CCN(C)C(C#Cc1ccccc1)c1ccccc1C(F)(F)F (configuration not stated)	x	-1	-1	2	-3	x
Cn1c(NC(=O)c2ccccc2)cc(=O)n(C)c1=O	5	-3	2	-5	3	-25
CC(=NN1CCN(c2ccccn2)CC1)c1ccccc1O	x	2	-2	-1	2	x
Nc1sc2c(c1C(=O)NC1CCS(=O)(=O)C1)CCCC2 (configuration not stated)	-30	23*	-2	0	0	0
CC(CCN1CCC(CN2C(=S)NCC2Cc2ccccc2)CC1)c1ccccc1 (configuration not stated)	3	2	21*	11	3	x
COc1ccccc1C(=O)NCc1n[nH]c(=S)n1Cc1ccccc1	-5	6	44*	8	-3	-3
NC(=O)C[n+]1ccc(/C=N/O)cc1	-1	-1	26*	6	2	-5
Cc1[nH]c2ccccc2c1CCN(Cc1cccs1)C(=O)Nc1cccc2c1OCO2	x	3	0	1	-1	x
CC(=O)NC1C(=O)N=C(SCC(=O)NC2CCCCC2)NC1=O (configuration not stated)	-3	17	-2	-3	-2	-7
COc1ccc(OCCSc2nc3ccccc3n2CCC(=O)O)cc1	-1	-2	-4	-1	1	x
COc1ccc(C2=CSC(/N=C/c3ccc(F)cc3)=NN2)cc1	-14	24*	0	3	0	-1
Cc1cc(-c2csc(NC(=O)c3cc4ccccc4o3)n2)c(C)n1C	-1	13	4	0	14*	-12
CC(C)Oc1ccc2ccccc2c1CNC[C@H]1O[C@@H](n2cnc(C(N)=O)n2)[C@H](O)[C@@H]1O	-3	-1	44*	6	3	x
C=CCN(c1ccc(C(=O)NCCN2CCOCC2)cc1)S(C)(=O)=O	-4	-5	29*	-2	3	x
O=S(=O)(CC1NCc2cc(F)ccc21)NCc1ccccc1 (configuration not stated)	x	-1	-5	-8	2	x
COc1ccc(C(=O)/C=C/c2ccc(C)cc2)c(OC(=O)c2ccc([N+](=O)[O-])cc2)c1	3	-3	-3	-5	1	-3
SMILES	ABHD5-PLIN5 inh	PRMT1 FP inh	UHRF1 binding	MBD2 DNA inh	LEDGF integ inh	RBBP9 inhibitor
O=[N+]([O-])c1cccc(C2=Nn3c(nnc3-c3ccccc3)SC2)c1	x	-2	-2	2	-1	x
CC1(C#CC[N+]2(C)CCCCC2)CCC2C(O1)c1ccccc1OC2(C)C (configuration not stated)	0	-4	24*	8	5	1
O=C(NCc1ccccc1)C(c1cc2ccccc2o1)n1c(=O)c(-c2ccccc2)nc2ccccc21 (configuration not stated)	4	-2	-1	-4	-2	x
CN1CCC(CO)(Cc2ccccc2)CC1	-1	-2	22*	1	1	-7
C=CCOc1ccc(C(=O)N(Cc2ccc(N(C)C)cc2)C2CCS(=O)(=O)C2)cc1 (configuration not stated)	-3	3	63*	2	-3	-9
COc1ccc(-c2nc3ccc(Br)cn3c2Cc2ccccc2C(F)(F)F)cc1OC	-5	-4	2	-1	6	x
CCOC(=O)C1=C(C(=O)OCC)C2N(Cc3ccc(Br)cc3)c3ccccc3[C@@]23C[C@@H](C(=O)OC)N(S(=O)(=O)c2ccc(F)cc2)C3=N1 (some centres not stated)	x	2	0	-3	1	x
C#CCOCCOCCOCCNc1nc(N2CCN(C(=O)[C@H](CCC(=O)O)n3cc([C@@H](N)CCCCN)nn3)CC2)nc(N2CCN(C(=O)[C@H](CCC(=O)O)n3cc([C@@H](N)CCCCN)nn3)CC2)n1	0	-3	2	-1	1	x
COc1ccc(/C=C2\CC3(OC(=O)c4ccccc4)CCCN2C3)cc1 (configuration not stated)	x	-2	4	-3	3	x
CCOC(=O)C1=C(C)N(C)C(=O)NC1c1c(C)nn(-c2ccc(C)cc2)c1Cl (configuration not stated)	-4	2	23*	4	0	9
C[C@H]1COc2cc(Br)ccc2S(=O)(=O)N1Cc1cn(Cc2ccco2)nn1	x	-8	-1	-3	-1	x
CC[C@@H](C)[C@@H]1CN([C@@H](CN2CCC[C@H]2CN2C(N)=NC[C@H]2C(C)C)C(C)C)C(=N)N1CCc1ccc(Cl)c(Cl)c1	18	x	x	x	x	x
Cc1cc(N=Nc2ccccc2)c(NCC(O)C(O)C(O)CO)cc1C (configuration not stated)	22*	6	-1	-9	-2	5
CC(=O)N(Cc1ccc(F)cc1)C1=C(NCCc2ccccc2)C(=O)c2ccccc2C1=O	-2	3	2	1	23*	5
CSc1ccccc1NC(=O)NCCCl	5	5	22*	2	-1	-4
